Consider 3 compounds from ChEMBL document CHEMBL1138266, “Design, synthesis, and biological evaluation of a 1alpha,25-dihydroxy-19-norvitamin D3 analogue with a frozen A-ring conformation” (J Med Chem, 2007).

The source made the active and inactive calls. The calls are words filed in the database; no cut-off is given here. Bounds are passed on as bounds.

Test [1] deals with HL-60. Kind of test: Ratio of ED50 for drug to 1-alpha,25-dihydroxyvitamin for HL60 cells differentiation by NBT reduction assay. The test is classed as functional, Homo sapiens. In short, it runs like this: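 Human HL-60 promyelocytes induced toward monocytic differentiation; maturation scored as percentage of cells reducing nitro blue tetrazolium. […] Experiment repeated in duplicate two times.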

In test [2] the target is T1, Vitamin D3 receptor (Rattus norvegicus, UniProt P13053).
T1 sequence (P13053 whole entry): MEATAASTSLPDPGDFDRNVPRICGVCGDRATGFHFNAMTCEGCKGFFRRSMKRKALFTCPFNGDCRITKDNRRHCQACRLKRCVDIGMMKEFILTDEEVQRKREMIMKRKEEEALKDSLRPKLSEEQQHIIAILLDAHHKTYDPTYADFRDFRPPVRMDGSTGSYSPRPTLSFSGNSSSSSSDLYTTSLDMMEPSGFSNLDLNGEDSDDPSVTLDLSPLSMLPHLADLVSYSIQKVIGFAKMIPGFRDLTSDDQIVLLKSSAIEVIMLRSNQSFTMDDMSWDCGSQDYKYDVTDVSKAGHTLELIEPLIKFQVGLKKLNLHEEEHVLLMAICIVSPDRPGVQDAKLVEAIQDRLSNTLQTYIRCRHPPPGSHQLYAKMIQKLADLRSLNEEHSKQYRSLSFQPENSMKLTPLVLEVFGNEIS
Kind of test: Displacement of 1-alpha,25-dihydroxyvitamin from rat recombinant VDR. In short, it runs like this: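 Competitive binding against radiolabeled 1α,25-(OH)2D3 at 1 nM. Run in duplicate on two separate occasions.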

Test [3] deals with T1, Vitamin D3 receptor. Kind of test: (§1) Activity at VDR in rat osteosarcoma cells assessed as 24-hydroxylase transcription by reporter gene assay. The test is classed as cell-based. In short, it runs like this:
(§2)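 Rat osteosarcoma cells stably carrying a 24-hydroxylase gene reporter plasmid, read as luciferase activity.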
(In general: In a reporter assay the amount or activity of a reporter protein is the signal.)

In test [4] the test system is HL-60. The test is described as follows: Induction of differention of human HL60 cells into monocytes by NBT reduction assay. The test is classed as functional, cell-based.
In test [5] the test system is Mus musculus. The test is described as follows: Increase in serum calcium in vitamin D sufficient CD1 mouse at 150 ug/kg, po. The test is classed as functional, organism-based. In short, it runs like this:
(§3)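 Female CD-1 mice, 6-7 weeks old, were group-housed on a purified diet with 0.47% calcium and acclimated 5-7 days. Each got a single dose (n=5-6/group). Serum calcium was measured by atomic absorption after 0.1% lanthanum chloride dilution. Analysis was one-way ANOVA with pairwise comparisons.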

Test [6] concerns Mus musculus. The test is described as follows: Increase in serum calcium in vitamin D sufficient CD1 mouse at 50 ug/kg, ip. The test is classed as functional, organism-based. Put shortly:
as §3

In test [7] the test system is Mus musculus. Kind of test: Increase in serum calcium in vitamin D deficient CD1 mouse at 181.5 […], ip after 24 hrs. The test is classed as functional, organism-based. In short, it runs like this: (§4)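 Female CD-1 mice, 6 weeks old on arrival, were fed a purified vitamin D-deficient diet for 17 weeks (n=3/group). They got a single intraperitoneal injection in 95:5 propylene glycol/ethanol vehicle. Blood was drawn predose and at multiple later times. Serum was diluted in 0.1% lanthanum chloride and calcium read by atomic absorption, reported as change from baseline.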

Test [8] concerns Mus musculus. Kind of test: Increase in serum calcium in vitamin D sufficient CD1 mouse at 150 ug/kg, ip. The test is classed as functional, organism-based. In short, it runs like this:
as §3

For test [9], the system named is Mus musculus. The test is described as follows: Increase in serum calcium in vitamin D sufficient CD1 mouse at 33.3 ug/kg, ip. The test is classed as functional, organism-based. In short, it runs like this:
as §3

The test system of test [10] is Mus musculus. The test is described as follows: Increase in serum calcium in vitamin D sufficient CD1 mouse at 33.3 ug/kg, po. The test is classed as functional, organism-based. Put shortly:
as §3

Test [11] has as its target T2, Vitamin D3 receptor (Rattus norvegicus) (UniProt P13053).
T2 sequence (whole entry): T1 sequence (P13053 whole entry)
The description is as §1. The test is classed as cell-based. In short, it runs like this:
as §2

Test [12] has as its system Mus musculus. Kind of test: Increase in serum calcium in vitamin D deficient CD1 mouse at 5.4 […], ip after 24 hrs. The test is classed as functional, organism-based. In short, it runs like this: as §4

Regarding `C[C@H](CCCC(C)(C)O)C1CC[C@H]2/C(=C/C=C3/C[C@@H](O)C4=CCCO[C@@H]4C3)CCC[C@]12C` (some centres not stated), the “Ratio ED50” value with HL-60 [1] was greater than 100. Besides, the Ki (in general, a dissociation constant, usually derived from enzyme kinetics or from competition with a known ligand) at Vitamin D3 receptor [2] stood at 30 nM. Moreover, the concentration for a half-maximal effect (EC50) at Vitamin D3 receptor [3] and in the test on HL-60 [4] was 100 nM in each case.
In the case of `C[C@H](CCCC(C)(C)O)C1CC[C@H]2/C(=C/C=C3\C[C@@H](O)C4=CCCO[C@@H]4C3)CCC[C@]12C` (some centres not stated), the result in the test on Mus musculus [5], in the test on Mus musculus [6], in the test with Mus musculus [7], in the test with Mus musculus [8], in the test on Mus musculus [9] and with Mus musculus [10] was Active. The outcome in the test with Mus musculus [12] was Active. For the same compound, the “Ratio ED50” value with HL-60 [1] was greater than 1000. Besides, the Ki at Vitamin D3 receptor [2] came to 10000 nM. Besides, the result in test [11] was inactive. For the same compound, in the test with HL-60 [4], the EC50 (commonly the midpoint of the concentration-response curve) stood at 1000 nM.
On to `C=C1/C(=C\C=C2/CCC[C@]3(C)[C@@H]([C@H](C)CCCC(C)(C)O)CC[C@@H]23)C[C@@H](O)C[C@@H]1O`, for which the result with Mus musculus [7] and in the test on Mus musculus [12] was Active.
